For assay [1], the system named is KB. The assay is described as follows: Cytotoxicity against human KB cells at 20 ug/mL. In kind it is functional.
Assay [2] is described as follows: Cytotoxicity against human BC1 cells at 20 ug/mL. The class given is functional.
Assay [3] has as its system Vero. Put plainly: Cytotoxicity against african green monkey Vero cells at 20 ug/mL. The class given is functional. The conditions noted are these: Chlorocebus sabaeus.
Another assay deals with Plasmodium falciparum. The assay is described as follows: Antimalarial activity against Plasmodium falciparum K1 by [3H]hypoxanthine uptake. In kind it is functional, organism-based. In outline:
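P. falciparum K1 (multidrug-resistant) asexual erythrocytic stages were kept in continuous in vitro culture. Activity was measured by a microculture radioisotope method. EC50 is the concentration giving 50% reduction in parasite growth, read as in vitro [3H]hypoxanthine uptake.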

In assay [4] the test system is KB. Put plainly: Cytotoxicity against human KB cells. In kind it is functional, cell-based.
Assay [5] is described as follows: Cytotoxicity against human BC1 cells. The class given is functional, cell-based.
Assay [6] deals with Vero. The assay is described as follows: Cytotoxicity against african green monkey Vero cells. The class given is functional, cell-based, Chlorocebus sabaeus.

In brackets after ≈: the same amount, converted by molar mass.

As a reminder, the inhibition is the drop in the measured response relative to a control, in per cent. Take `C[C@@H]1CC[C@H]2[C@@H](C)C(=O)O[C@@H]3O[C@@]4(C)CC[C@@H]1[C@]32OO4` [ARTEMISININ]: the inhibition at 20 µg/mL (in the assay on KB [1]; in assay [2]; with Vero [3]) was less than 50% each time.

In general, EC50 refers to the concentration that produces a half-maximal response. Take `CC1=C[C@H]2O[C@@H]3C[C@H]4OC(=O)/C=C\C=C\[C@H]([C@@H](C)O)OCC[C@@H](C)[C@H](O)C(=O)OC[C@@]2(CC1)[C@]4(C)[C@]31CO1` [RORIDIN A]: the EC50 with Plasmodium falciparum worked out at 0.31 ng/mL (≈ 0.582 nM); in the assay with KB [4] it was 1 ng/mL (≈ 1.88 nM); in assay [5], 5 ng/mL (≈ 9.39 nM); with Vero [6], 1.7 ng/mL (≈ 3.19 nM).

`CC(=O)O[C@H](C)[C@H]1/C=C/C=C\C(=O)O[C@@H]2C[C@H]3O[C@@H]4C=C(C)CC[C@]4(COC(=O)/C=C(\C)CCO1)[C@]2(C)[C@]31CO1` [RORIDIN E ACETATE]: the EC50 with Plasmodium falciparum stood at 0.06 ng/mL; in the assay with KB [4], 14 ng/mL; in assay [5], 15 ng/mL; in the assay on Vero [6], 4.1 ng/mL.

As to `CC1=C[C@H]2O[C@@H]3C[C@H]4OC(=O)/C=C\C=C\[C@H]([C@@H](C)O)OCC/C(C)=C/C(=O)OC[C@@]2(CC1)[C@]4(C)[C@]31CO1` [RORIDIN E], the EC50 in the assay with Plasmodium falciparum worked out at 0.15 ng/mL (≈ 0.291 nM); in the assay on KB [4], 0.5 ng/mL (≈ 0.972 nM); in assay [5], 0.7 ng/mL (≈ 1.36 nM); in the assay with Vero [6] it was 0.4 ng/mL (≈ 0.777 nM).

With `CC1=C[C@H]2O[C@@H]3C[C@H]4OC(=O)/C=C\C=C\C(=O)OCC[C@@H](C)[C@H](O)C(=O)OC[C@@]2(CC1)[C@]4(C)[C@]31CO1` [VERRUCARIN A], the EC50 came out at 0.9 ng/mL (≈ 1.79 nM) in the assay with Plasmodium falciparum, 1.2 ng/mL (≈ 2.39 nM) in the assay on KB [4], 4.2 ng/mL (≈ 8.36 nM) in assay [5] and 1.1 ng/mL (≈ 2.19 nM) in the assay on Vero [6].

As to `CC1=C[C@H]2O[C@@H]3C[C@H]4OC(=O)/C=C\C=C\C(=O)OCC/C(C)=C/C(=O)OC[C@@]2(CC1)[C@]4(C)[C@]31CO1` [VERRUCARIN J], the EC50 in the assay on Plasmodium falciparum was 0.2 ng/mL (≈ 0.413 nM); in the assay with KB [4], 3.9 ng/mL (≈ 8.05 nM); in assay [5] it was 14 ng/mL (≈ 28.9 nM); in the assay on Vero [6], 1.2 ng/mL (≈ 2.48 nM).

Values taken from ChEMBL document CHEMBL1158025, “Antimalarial activity of macrocyclic trichothecenes isolated from the fungus Myrothecium verrucaria” (J Nat Prod, 1999).
